These results are taken from ChEMBL document CHEMBL4619794, “2-Aminooxazole as a Novel Privileged Scaffold in Antitubercular Medicinal Chemistry” (ACS Med Chem Lett, 2020).

Structures are written as SMILES. In brackets after ≈: the same amount, converted by molar mass.

Data set [1] is described as follows: Kinetic solubility of compound in water incubated for 4 hrs by HPLC-MS/MS analysis. Format: physicochemical. The conditions noted are these: read-out: Kinetic_solubility.
Data set [2] is described as follows: Glutathione reactivity of compound assessed as GSH adduct formation incubated for 24 hrs by HPLC-MS analysis. The class given is physicochemical. More on the design: concentration or dose not given beside the values. A digest of the protocol: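 Compounds incubated 24 h with GSH in 1:100 molar excess, then analysed by HPLC–MS/MS in full-scan mode. Both the singly charged [M + H]+ and doubly charged [M + 2H]2+ conjugate ions were monitored. Percentage conjugate = (sum of both conjugate ion peak areas)/(parent [M + H]+ peak area).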

Data set [3] is described as follows: Metabolic stability in human liver microsomes assessed as intrinsic clearance at 1 uM measured upto 60 mins by HPLC-MS/MS analysis. Format: ADME, Microsome. The conditions noted are these: read-out: CLH. A digest of the protocol: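 Intrinsic clearance derived from the microsomal in vitro half-life as (0.693/t1/2) × (mL incubation/mg microsomes) × (45 mg microsomes/g liver) × (20 g liver/kg body weight). Expressed in mL min–1 kg–1.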

The test system of data set [4] is Mycobacterium tuberculosis. Put plainly: Antimycobacterial activity against Mycobacterium tuberculosis H37Rv ATCC 27294 assessed as reduction in bacterial growth incubated for […] by alamar blue assay. Format: functional. In general terms: The colour change of resazurin is a common sign of viable cells or microbes.
Data set [5] in a line: Kinetic solubility of compound in PBS at pH 7.4 incubated for 4 hrs by HPLC-MS/MS analysis. Format: physicochemical. As to conditions: read-out: Kinetic_solubility.
Data set [6] is described as follows: Metabolic stability in human liver microsomes assessed as half life at 1 uM measured upto 60 mins by HPLC-MS/MS analysis. Format: ADME, Microsome. A digest of the protocol:
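Half-life of the compound in human liver microsomes, expressed in minutes. Reported as mean ± SD, n = 3.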

Data set [7] has as its system Mycobacterium tuberculosis. The experiment in a line: Antimycobacterial activity against Mycobacterium tuberculosis assessed as reduction in bacterial growth by microdilution method. Format: functional. (Dilution methods test growth across graded concentrations, often in twofold steps.)
For data set [8], the system named is Mycobacterium tuberculosis. Put plainly: Antimycobacterial activity against Mycobacterium tuberculosis assessed as reduction in bacterial growth incubated for 21 days by REMA assay. The conditions noted are these: 504 h. The class given is functional.
A further data set relates to Vero. The experiment in a line: Cytotoxicity against African green monkey Vero cells. Format: cell-based. As to conditions: chlorocebus sabaeus.

As usually defined, the MIC is the lowest concentration that inhibits growth of the organism. For orientation: half-life means the time in which the quantity being followed falls by half.

Consider `Cc1ccc(Nc2nc(-c3cc(C(F)(F)F)ccc3F)cs2)cc1`, for which the solubility kinetic at 4 h came out at 24 µM (≈ 8.46 µg/mL) in data set [1] and 7.5 µM (≈ 2.64 µg/mL) in data set [5]. Besides, the Activity in data set [2] turned out to be 10.4%. Besides, the CLint scaled at 1 µM in data set [3] was determined as 27.9 mL/min/kg. The MIC in [4] is 27.5 µM (≈ 9.69 µg/mL). The half-life at 1 µM in [6] stood at 22.4 min.

In the case of `Cc1ccc(Nc2nc(-c3cc(C(=O)Nc4ccccn4)no3)cs2)cc1`, the solubility kinetic at 4 h stood at 2.9 µM (≈ 1.09 µg/mL) in [1] and 2.4 µM (≈ 0.906 µg/mL) in data set [5]. Also, the minimum inhibitory concentration (MIC) in data set [7] was 0.16 µM (≈ 0.0604 µg/mL). The Activity in [2] turned out to be 7.1%. Moreover, the CLint scaled at 1 µM in [3] is 38.8 mL/min/kg. For the same compound, the half-life at 1 µM in data set [6] was 16.1 min.

`Cc1ccc(Nc2nc(-c3cc(C(F)(F)F)ccc3F)co2)cc1`: the solubility kinetic at 4 h in [1] was found to be 5.2 µM (≈ 1.75 µg/mL); in data set [5], 5.9 µM (≈ 1.98 µg/mL). Also, the Activity in data set [2] turned out to be 14.2%. The CLint scaled at 1 µM in [3] turned out to be 27.6 mL/min/kg. In addition, in [4], the minimal inhibitory concentration (MIC) is 12.3 µM (≈ 4.14 µg/mL). Also, the half-life at 1 µM in [6] was 22.6 min.

In the case of `CCOC(=O)c1cc(-c2csc(Nc3ccc(C)cc3)n2)on1`, the solubility kinetic at 4 h is 54.9 µM (≈ 18.1 µg/mL) in data set [1] and 27.7 µM (≈ 9.12 µg/mL) in data set [5]. For the same compound, the MIC in data set [7] worked out at 1.5 µM (≈ 0.494 µg/mL). Moreover, in [2], the Activity is 3.7%. Also, in [3], the CLint scaled at 1 µM was 189 mL/min/kg. Further, in data set [6], the half-life at 1 µM came to 3.3 min.

For the compound `Cc1ccc(Nc2nc(-c3cc(C(=O)Nc4ccccn4)no3)co2)cc1`, the minimum inhibitory concentration (MIC) in data set [8] came to 6.9 µM (≈ 2.49 µg/mL). For the same compound, the solubility kinetic at 4 h in [1] was found to be 24 µM (≈ 8.67 µg/mL); in data set [5], 9.3 µM (≈ 3.36 µg/mL). Also, the Activity in data set [2] is reported as 2.1%; with Vero it was “Non-Toxic”. Further, the CLint scaled at 1 µM in data set [3] turned out to be 41.5 mL/min/kg. Also, in [6], the half-life at 1 µM is 15 min.

As to `COc1ccc(-c2coc(Nc3ccc(C)cc3)n2)cc1`, the solubility kinetic at 4 h in data set [1] was 0.7 µM (≈ 0.196 µg/mL); in data set [5], 1.1 µM (≈ 0.308 µg/mL). Also, in data set [2], the Activity was found to be 14.2%. In addition, the CLint scaled at 1 µM in data set [3] stood at 29.9 mL/min/kg. Moreover, in [4], the MIC was above 100 µM. Further, the half-life at 1 µM in [6] stood at 20.9 min.

Regarding `COc1ccc(-c2csc(Nc3ccc(C)cc3)n2)cc1`, the solubility kinetic at 4 h in data set [1] came to 20 µM (≈ 5.93 µg/mL); in data set [5] it was 1.2 µM (≈ 0.356 µg/mL). Further, the Activity in data set [2] came out at 13.9%. Further, the CLint scaled at 1 µM in data set [3] amounted to 42.9 mL/min/kg. Further, the MIC in [4] is 13 µM (≈ 3.85 µg/mL). Also, the half-life at 1 µM in data set [6] came out at 14.5 min.

For `CCOC(=O)c1cc(-c2coc(Nc3ccc(C)cc3)n2)on1`, the results for the solubility kinetic at 4 h in data set [1] and in [5] were 9.1 µM (≈ 2.85 µg/mL) and 6.8 µM (≈ 2.13 µg/mL), respectively. For the same compound, the Activity in data set [2] was 15.8%; in the data set on Vero, “Non-Toxic”. Moreover, the CLint scaled at 1 µM in data set [3] is 226 mL/min/kg. In data set [4], the MIC stood at 2.3 µM (≈ 0.721 µg/mL). In addition, the half-life at 1 µM in [6] came out at 2.7 min.
